Measurements: ChEMBL document CHEMBL3769399, “Synthesis and cytotoxic activities of some pyrazoline derivatives bearing phenyl pyridazine core as new apoptosis inducers” (Eur J Med Chem, 2016)

Legend:
[1] = Antiproliferative activity against human Caco2 cells assessed as cell viability after 24 hrs by MTT assay; type: functional, cell-based; conditions: Caco-2, 24 h
Method in brief: (§1)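 CaCo-2 kept in RPMI with 10% fetal calf serum and antibiotics at 37 °C, 5% CO2. Cells were seeded at 10^3 per well overnight, then treated 24 h at 0, 5, 10, 50 and 100, diluted from a stock containing 1% DMSO. Viability came from WST-1 read at 450 nm, blank-subtracted and normalised to untreated cells.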

[2] = test system: MCF7; test: Antiproliferative activity against human MCF7 cells assessed as cell viability after 24 hrs by MTT assay; type: functional, cell-based; conditions: MCF7, 24 h
Method in brief: (§2)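 Monolayers in DMEM (A549) or RPMI (MCF-7) with 10% fetal calf serum, penicillin and streptomycin at 37 °C and 5% CO2. Seeded overnight at 10^3 cells/well, then dosed at 0–100 from a serum-free stock in 1% DMSO diluted in complete medium. After 24 h, viability was read by WST-1 premix at 450 nm and blank-corrected against untreated cells. IC50 given as mean with standard error.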

[3] = test system: HepG2; test: Antiproliferative activity against human HepG2 cells assessed as cell viability after 24 hrs by MTT assay; type: functional, cell-based; conditions: HepG2, 24 h
Method in brief: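 HepG2 grown as monolayer in DMEM plus 10% fetal calf serum and penicillin/streptomycin at 37 °C, 5% CO2. Plated overnight at 10^3 cells/well and exposed 24 h to five levels (0–100) diluted in complete medium from a 1% DMSO stock. WST-1 absorbance at 450 nm gave blank-corrected % viability versus untreated control, from which IC50 was derived.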

[4] = test system: A549; test: Antiproliferative activity against human A549 cells assessed as cell viability after 24 hrs by MTT assay; type: functional, cell-based; conditions: A549, 24 h; method in brief: as §2
[5] = test system: A549; test: Induction of apoptosis in human A549 cells at 10 uM by annexin V-FITC/ethidium homodimer III staining-based flow cytometry relative to control; type: functional
Method in brief: (§3)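 Treated cells at 2–3×10^5/mL were resuspended in 1X binding buffer and stained with FITC-Annexin V (apoptosis) plus Ethidium Homodimer III (necrosis) for 15 min at room temperature in the dark. Buffer was added and FACS was read within 1 h. Percent induction is the compound's apoptotic or necrotic fraction minus that of untreated negative control.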

[6] = test system: HEK293; test: Cytotoxicity against HEK293 cells assessed as cell viability after 24 hrs by MTT assay; type: cell-based; conditions: Homo sapiens, HEK293, 24 h
Method in brief: (§4)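 Human embryonic kidney 293 cells, as normal-cell counterpart, treated at four levels (10, 100, 200, 300). Percentage of viable cells reported with SE at each level, and IC50 estimated.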

[7] = Cytotoxicity against HEK293 cells assessed as cell viability at 100 uM after 24 hrs by MTT assay; type: cell-based; conditions: human, read-out: Activity; method in brief: as §4
[8] = test system: A549; test: Induction of necrosis in human A549 cells at 10 uM by annexin V-FITC/ethidium homodimer III staining-based flow cytometry relative to control; type: functional; method in brief: as §3
[9] = Cytotoxicity against HEK293 cells assessed as cell viability at 300 uM after 24 hrs by MTT assay; type: cell-based; conditions: human, read-out: Activity; method in brief: as §4
[10] = Cytotoxicity against HEK293 cells assessed as cell viability at 10 uM after 24 hrs by MTT assay; type: cell-based; conditions: human, read-out: Activity; method in brief: as §4
[11] = Cytotoxicity against HEK293 cells assessed as cell viability at 200 uM after 24 hrs by MTT assay; type: cell-based; conditions: human, read-out: Activity; method in brief: as §4
[12] = Antiproliferative activity against human Caco2 cells assessed as cell viability at 10 uM after 24 hrs by MTT assay; type: functional; conditions: Caco-2, 24 h, read-out: Activity; method in brief: as §1
[13] = test system: HepG2; test: Induction of apoptosis in human HepG2 cells at 10 uM by annexin V-FITC/ethidium homodimer III staining-based flow cytometry relative to control; type: functional; method in brief: as §3
[14] = test system: HepG2; test: Induction of necrosis in human HepG2 cells at 10 uM by annexin V-FITC/ethidium homodimer III staining-based flow cytometry relative to control; type: functional; method in brief: as §3
[15] = test system: MCF7; test: Induction of necrosis in human MCF7 cells at 10 uM by annexin V-FITC/ethidium homodimer III staining-based flow cytometry relative to control; type: functional; method in brief: as §3
[16] = test system: MCF7; test: Induction of apoptosis in human MCF7 cells at 10 uM by annexin V-FITC/ethidium homodimer III staining-based flow cytometry relative to control; type: functional; method in brief: as §3

Compound: COc1cccc2c1C(=O)c1c(O)c3c(c(O)c1C2=O)C[C@@](O)(C(=O)CO)C[C@@H]3O[C@H]1C[C@H](N)[C@H](O)[C@H](C)O1 [DOXORUBICIN]
- IC50 [1]: 3 µM

Compound: COc1cc(C2CC(c3ccccc3)=NN2c2ccc(-c3ccccc3)nn2)cc(OC)c1OC (stereo unspecified)
- IC50 [2]: 70 µM
- IC50 [1]: > 100 µM
- IC50 [3]: 100 µM
- IC50 [4]: 83.8 µM

Compound: COc1ccc(C2CC(c3ccc(Cl)cc3)=NN2c2ccc(-c3ccccc3)nn2)c(OC)c1 (stereo unspecified)
- IC50 [2]: > 100 µM
- IC50 [1]: > 100 µM
- IC50 [3]: > 100 µM
- IC50 [4]: > 100 µM

Compound: COc1ccc(C2=NN(c3ccc(-c4ccccc4)nn3)C(c3ccc(Cl)cc3)C2)cc1 (stereo unspecified)
- IC50 [2]: 58 µM
- IC50 [1]: > 100 µM
- IC50 [3]: > 100 µM
- IC50 [4]: 100 µM

Compound: COc1ccc(C2CC(c3ccccc3)=NN2c2ccc(-c3ccccc3)nn2)cc1 (stereo unspecified)
- IC50 [2]: 100 µM
- IC50 [1]: > 100 µM
- IC50 [3]: > 100 µM
- IC50 [4]: 91.7 µM

Compound: COc1ccc(C2CC(c3ccc(Cl)cc3)=NN2c2ccc(-c3ccccc3)nn2)cc1 (stereo unspecified)
- IC50 [2]: 100 µM
- IC50 [1]: > 100 µM
- IC50 [3]: > 100 µM
- IC50 [4]: 100 µM

Compound: COc1ccc(C2=NN(c3ccc(-c4ccccc4)nn3)C(c3ccc(F)cc3)C2)cc1 (stereo unspecified)
- IC50 [2]: 20 µM
- IC50 [1]: 18.1 µM
- IC50 [3]: 9.16 µM
- IC50 [4]: > 100 µM

Compound: COc1ccc(C2=NN(c3ccc(-c4ccccc4)nn3)C(c3ccc(C(F)(F)F)cc3)C2)cc1 (stereo unspecified)
- IC50 [2]: 46.8 µM
- IC50 [1]: 65 µM
- IC50 [3]: > 100 µM
- IC50 [4]: > 100 µM

Compound: COc1cc(C2CC(c3ccc(Cl)cc3)=NN2c2ccc(-c3ccccc3)nn2)cc(OC)c1OC (stereo unspecified)
- IC50 [2]: 100 µM
- IC50 [1]: > 100 µM
- IC50 [3]: > 100 µM
- IC50 [4]: 83.3 µM

Compound: FC(F)(F)c1ccc(C2CC(c3ccccc3)=NN2c2ccc(-c3ccccc3)nn2)cc1 (stereo unspecified)
- Activity [5]: 46.6%
- IC50 [6]: > 300 µM
- viability at 24 h, 100 µM [7]: 86.2%
- Activity [8]: 11.11%
- IC50 [2]: 100 µM
- viability at 24 h, 300 µM [9]: 70.8%
- IC50 [1]: 50 µM
- IC50 [3]: 10 µM
- IC50 [4]: 9.16 µM
- viability at 24 h, 10 µM [10]: 89.8%
- viability at 24 h, 200 µM [11]: 82.3%

Compound: COc1ccc(C2=NN(c3ccc(-c4ccccc4)nn3)C(c3ccc(OC)cc3)C2)cc1 (stereo unspecified)
- IC50 [2]: 100 µM
- IC50 [1]: > 100 µM
- IC50 [3]: > 100 µM
- IC50 [4]: > 100 µM

Compound: Fc1ccc(C2CC(c3ccccc3)=NN2c2ccc(-c3ccccc3)nn2)cc1 (stereo unspecified)
- IC50 [6]: > 300 µM
- viability at 24 h, 100 µM [7]: 91.9%
- IC50 [2]: 100 µM
- viability at 10 µM [12]: 50%
- Activity [13]: 30.5%
- Activity [14]: 8.84%
- viability at 24 h, 300 µM [9]: 78.6%
- IC50 [1]: 10 µM
- IC50 [3]: 8.42 µM
- IC50 [4]: 89.2 µM
- viability at 24 h, 10 µM [10]: 93.7%
- viability at 24 h, 200 µM [11]: 86.3%

Compound: COc1ccc(C2=NN(c3ccc(-c4ccccc4)nn3)C(c3ccc(OC)cc3OC)C2)cc1 (stereo unspecified)
- IC50 [2]: 100 µM
- IC50 [1]: > 100 µM
- IC50 [3]: > 100 µM
- IC50 [4]: 100 µM

Compound: COc1ccc(C2CC(c3ccccc3)=NN2c2ccc(-c3ccccc3)nn2)c(OC)c1 (stereo unspecified)
- Activity [5]: 27%
- IC50 [6]: > 300 µM
- viability at 24 h, 100 µM [7]: 82.9%
- Activity [8]: 1.04%
- IC50 [2]: > 100 µM
- viability at 24 h, 300 µM [9]: 74.2%
- IC50 [1]: > 100 µM
- IC50 [3]: 100 µM
- IC50 [4]: 9.56 µM
- viability at 24 h, 10 µM [10]: 85.2%
- viability at 24 h, 200 µM [11]: 81.1%

Compound: Fc1ccc(C2CC(c3ccc(Cl)cc3)=NN2c2ccc(-c3ccccc3)nn2)cc1 (stereo unspecified)
- IC50 [6]: > 300 µM
- viability at 24 h, 100 µM [7]: 82.3%
- Activity [15]: 1.98%
- IC50 [2]: 3.75 µM
- viability at 24 h, 300 µM [9]: 68.8%
- IC50 [1]: > 100 µM
- IC50 [3]: 10 µM
- IC50 [4]: > 100 µM
- viability at 24 h, 10 µM [10]: 85.9%
- Activity [16]: 32.1%
- viability at 24 h, 200 µM [11]: 75.8%

Compound: Clc1ccc(C2=NN(c3ccc(-c4ccccc4)nn3)C(c3ccccc3)C2)cc1 (stereo unspecified)
- IC50 [6]: > 300 µM
- viability at 24 h, 100 µM [7]: 81.6%
- IC50 [2]: 10 µM
- Activity [13]: 22.7%
- Activity [14]: 23.45%
- viability at 24 h, 300 µM [9]: 71.6%
- IC50 [1]: 100 µM
- IC50 [3]: 8.75 µM
- IC50 [4]: 96.7 µM
- viability at 24 h, 10 µM [10]: 84%
- viability at 24 h, 200 µM [11]: 78.1%

Compound: c1ccc(C2=NN(c3ccc(-c4ccccc4)nn3)C(c3ccccc3)C2)cc1 (stereo unspecified)
- IC50 [2]: 23.8 µM
- IC50 [1]: 40.9 µM
- IC50 [3]: 10 µM
- IC50 [4]: > 100 µM

Compound: COc1ccc(C2=NN(c3ccc(-c4ccccc4)nn3)C(c3ccccc3)C2)cc1 (stereo unspecified)
- IC50 [2]: > 100 µM
- IC50 [1]: > 100 µM
- IC50 [3]: > 100 µM
- IC50 [4]: 75.9 µM

Compound: Clc1ccc(C2=NN(c3ccc(-c4ccccc4)nn3)C(c3ccc(Cl)cc3)C2)cc1 (stereo unspecified)
- IC50 [6]: > 300 µM
- viability at 24 h, 100 µM [7]: 81.7%
- Activity [15]: 0.1%
- IC50 [2]: 8.8 µM
- viability at 24 h, 300 µM [9]: 76.4%
- IC50 [1]: > 100 µM
- IC50 [3]: 10 µM
- IC50 [4]: > 100 µM
- viability at 24 h, 10 µM [10]: 85.6%
- Activity [16]: 39%
- viability at 24 h, 200 µM [11]: 79.8%

Compound: COc1ccc(C2=NN(c3ccc(-c4ccccc4)nn3)C(c3cc(OC)c(OC)c(OC)c3)C2)cc1 (stereo unspecified)
- IC50 [2]: 100 µM
- IC50 [1]: > 100 µM
- IC50 [3]: > 100 µM
- IC50 [4]: > 100 µM

Compound: Clc1ccc(C2CC(c3ccccc3)=NN2c2ccc(-c3ccccc3)nn2)cc1 (stereo unspecified)
- IC50 [6]: > 300 µM
- viability at 24 h, 100 µM [7]: 91.2%
- IC50 [2]: 100 µM
- Activity [13]: 44.4%
- Activity [14]: 4.4%
- viability at 24 h, 300 µM [9]: 74%
- IC50 [1]: 100 µM
- IC50 [3]: 6.31 µM
- IC50 [4]: 100 µM
- viability at 24 h, 10 µM [10]: 96.6%
- viability at 24 h, 200 µM [11]: 88.3%
